A short description of experiment [1]: Inhibition of CREB (unknown origin)-mediated gene transcription in HEK293T cells preincubated for 30 mins followed by forskolin addition measured after 5 hrs by luciferase reporter gene assay. It is filed as cell-based. Conditions: Homo sapiens, HEK-293T. An outline of the steps: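 HEK 293T cells transfected with CRE-RLuc (RLuc driven by three tandem CRE copies), treated with graded compound concentrations for 30 min, then stimulated with forskolin (10 μM) for another 5 h. Cells lysed and RLuc activity read, normalized to protein (RLU/μg protein). Stocks in DMSO (one in DMF). IC50 in μM, mean ± SD of at least two independent experiments run in triplicate; top concentration 50 or 100 μM.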

Experiment [2] can be described thus: (§1) Inhibition of CREB-KID/CBP-KIX domain interaction (unknown origin) after 20 hrs by luciferase reporter gene assay. On the set-up: species or system Homo sapiens. An outline of the steps:
(§2)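 Split Renilla luciferase complementation assay: RLucC-KIX and KID-RLucN fusions mixed with graded compound concentrations at 4 °C for 20 h, then residual RLuc activity measured. Stocks in DMSO (one in DMF). IC50 in μM, mean ± SD of at least two independent experiments run in duplicate; top concentration 50 or 100 μM.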
(A reporter such as luciferase makes a cellular process visible.)

For experiment [3], the system named is HEK-293T. In words: Selectivity ratio of IC50 for CREB (unknown origin)-mediated gene transcription in HEK293T cells to IC50 for CREB-KID/CBP-KIX domain interaction (unknown origin). It is filed as cell-based. Conditions: Homo sapiens.
Experiment [4] can be described thus: Inhibition of Herpesvirus VP16-CREB (unknown origin)-mediated gene transcription in HEK293T cells by luciferase reporter gene assay. It counts as cell-based. Conditions: HEK-293T. An outline of the steps: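 HEK 293T cells cotransfected with VP16-CREB plus CRE-RLuc, treated with graded compound concentrations without forskolin stimulation, then lysed and RLuc activity read and normalized to protein (RLU/μg protein). IC50 in μM, mean ± SD of at least two independent experiments run in triplicate; top concentration 50 or 100 μM.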

In experiment [5] the test system is HEK-293T. Nature of the experiment: Selectivity ratio of IC50 for Herpesvirus VP16-CREB (unknown origin)-mediated gene transcription in HEK293T cells to IC50 for CREB (unknown origin)-mediated gene transcription in HEK293T cells. It counts as cell-based.
The species entered for the next experiment is Homo sapiens. The experiment is described as §1. The procedure, abridged: as §2

IC50, Ratio IC50 and inhibition data for seven compounds are collected here from ChEMBL document CHEMBL2424539, “Identification, synthesis and evaluation of substituted benzofurazans as inhibitors of CREB-mediated gene transcription” (Bioorg Med Chem Lett, 2013).

The term IC50 denotes the point on the concentration scale where inhibition reaches its midpoint. Higher therefore signals lower potency.

For `O=C(Nc1ccc(Cl)cc1)c1ccc([N+](=O)[O-])c2nonc12`, the values for the IC50 in experiment [1] and in experiment [2] were greater than 50 µM and 0.17 µM, respectively.

Regarding `O=[N+]([O-])c1ccc(Nc2ccc(Cl)cc2)c2nonc12`, in the experiment with HEK-293T [3], the Ratio IC50 came out at 2. The IC50 in experiment [1] is 13.7 µM; in experiment [4] it was greater than 100 µM; in experiment [2] it was 7.14 µM.

Regarding `O=[N+]([O-])c1ccc(Sc2ccccn2)c2nonc12`, the IC50 worked out at 9.42 µM in experiment [1], 13.2 µM in experiment [4] and 0.41 µM in experiment [2].

On to `O=[N+]([O-])c1ccc(Sc2cccc[n+]2[O-])c2nonc12`, for which the Ratio IC50 in the experiment with HEK-293T [5] stood at 3. Further, the figures for the IC50 in experiment [1], in experiment [4] and in experiment [2] were 2.09 µM, 6.14 µM and 0.36 µM, respectively. The inhibition entry in the experiment listed under Homo sapiens was “Dose-dependent effect”.

Take `Nc1ccc(Nc2ccc(Cl)cc2)c2nonc12`: the results for the IC50 in experiment [1], in experiment [4] and in experiment [2] were 50 µM, greater than 50 µM and 50 µM, respectively.

Take `O=[N+]([O-])c1cc(NCc2cccc3nonc23)ccc1Cl`: the IC50 in experiment [1] and in experiment [2] was greater than 50 µM in each case.

Consider `O=[N+]([O-])c1ccc(CNc2ccc(Cl)cc2)c2nonc12`, for which the IC50 is greater than 50 µM in experiment [1] and 13.1 µM in experiment [2].
